Assay results collected from several papers.
Compare with care: the assays were run in different laboratories.
Target: Ephrin type-A receptor 1 (EPHA1, Homo sapiens, UniProt P21709)
One construct used (P21709 26-976): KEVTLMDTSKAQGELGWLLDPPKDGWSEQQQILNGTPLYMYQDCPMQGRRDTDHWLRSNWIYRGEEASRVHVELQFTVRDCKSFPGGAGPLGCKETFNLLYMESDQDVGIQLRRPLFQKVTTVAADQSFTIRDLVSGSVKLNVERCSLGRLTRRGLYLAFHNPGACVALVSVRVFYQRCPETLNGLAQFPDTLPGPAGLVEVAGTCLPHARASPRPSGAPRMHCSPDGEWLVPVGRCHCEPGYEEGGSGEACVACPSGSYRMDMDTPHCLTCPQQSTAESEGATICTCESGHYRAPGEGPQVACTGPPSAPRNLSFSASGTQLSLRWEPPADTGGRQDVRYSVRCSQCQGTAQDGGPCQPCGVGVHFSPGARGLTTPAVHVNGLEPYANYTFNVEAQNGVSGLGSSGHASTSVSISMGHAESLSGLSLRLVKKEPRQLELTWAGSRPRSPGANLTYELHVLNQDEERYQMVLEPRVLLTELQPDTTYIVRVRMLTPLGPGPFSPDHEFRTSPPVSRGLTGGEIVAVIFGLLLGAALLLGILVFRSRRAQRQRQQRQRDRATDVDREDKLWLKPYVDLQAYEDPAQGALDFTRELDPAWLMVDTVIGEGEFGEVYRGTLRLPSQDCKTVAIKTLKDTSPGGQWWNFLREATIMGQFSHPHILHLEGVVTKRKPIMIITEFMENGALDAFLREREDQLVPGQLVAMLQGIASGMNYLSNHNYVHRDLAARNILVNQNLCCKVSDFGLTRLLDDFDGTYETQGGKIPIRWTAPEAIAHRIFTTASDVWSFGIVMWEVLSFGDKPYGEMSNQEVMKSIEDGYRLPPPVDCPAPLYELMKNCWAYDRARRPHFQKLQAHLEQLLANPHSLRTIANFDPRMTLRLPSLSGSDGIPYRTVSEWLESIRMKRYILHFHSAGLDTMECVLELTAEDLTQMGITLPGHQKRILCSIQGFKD

Compound	assay	conditions	remaining binding
COc1ncc2cc3ccccc3nc2c1C#N	cell-free assay, competition with immobilised ligand	5 µM	95%
CNC(=O)Nc1ccc2c(c1)CC[C@@]21OC(=O)N(CC(=O)N(Cc2ccc(F)cc2)[C@@H](C)C(F)(F)F)C1=O	cell-free assay, competition with immobilised ligand	1 µM	88%
N[C@H]1CCN(c2nccc(-c3cnn4ncccc34)n2)C1	binding	1 µM	100%
O=C(c1ccc(Nc2ncc(Cl)c(-c3ccc(Cl)s3)n2)cc1)N1CCC(N2CCCC2)CC1	binding, competition with immobilised ligand	1 µM	32%
COc1ccnn2ncc(-c3ccnc(N(C)C)n3)c12	binding	1 µM	100%
CNCc1ccccc1-c1csc([C@@H](C)Nc2nc(C)nc3cc(OC)c(OC)cc23)c1	cell-free assay, competition with immobilised ligand	1 µM	79%
O=C(c1ccc(Nc2nccc(-c3cc4ccccc4s3)n2)cc1)N1CCC(N2CCCC2)CC1	binding, competition with immobilised ligand	1 µM	32%
CCN1CCN(Cc2ccc(C(=O)Nc3ccc(C)c(Oc4ccc5c(c4)CC(=O)N5)c3)cc2C(F)(F)F)CC1	binding, competition with immobilised ligand	1 µM	77%
O=C(c1ccc(Nc2ncc(Cl)c(-c3cc4ccccc4s3)n2)cc1)N1CCC(N2CCCC2)CC1	binding, competition with immobilised ligand	1 µM	16%
Cc1nc(Cc2cccc(C(F)(F)F)c2)sc1-c1ccc(C(N)=O)nc1	cell-free assay, competition with immobilised ligand	1 µM	81%
C[C@@H]1CCN(c2nccc(-c3cnn4ncccc34)n2)C1	binding	1 µM	100%
COc1ccc2cc(OCC3(C(=O)O)CN(C(=O)c4ccc(F)cc4)C3)ccc2c1	cell-free assay, competition with immobilised ligand	1 µM	83%
CNC(=O)[C@@H]1CC[C@@H](n2c(-c3ccc4cnccc4c3)nc3ccc(C(=O)NCc4cccc(C(N)=O)c4)cc32)C1	binding, competition with immobilised ligand	1 µM	100%
CC1CCCN1c1nccc(-c2cnn3ncccc23)n1 (stereo not drawn)	binding	1 µM	96%
C=CC(=O)N1CCC(C(=O)NCC(=O)N2CCN(c3nc(-c4cnc(N)nc4C(F)F)nc(N4CCOCC4)n3)CC2)CC1	binding, competition with immobilised ligand	1 µM	100%
CN(c1nccc(-c2cnn3ncccc23)n1)C1CC1	binding	1 µM	99%
COc1cnc(Nc2cccc(S(N)(=O)=O)c2)nc1N1CCN(c2ccccc2)C(=O)C1	binding, competition with immobilised ligand	1 µM	90%
CC(=O)N1CCC(c2ccc(C(=O)NC3=NCCN3)cc2C(F)(F)F)CC1	cell-free assay, competition with immobilised ligand	1 µM	88%
c1cnn2ncc(-c3ccnc(N4CCC45COC5)n3)c2c1	binding	1 µM	89%
CC(C)CC(=O)N1CCc2nc(-c3ccc(Br)cc3)nc(N(C)Cc3ccccc3)c2C1	cell-free assay, competition with immobilised ligand	0.1 µM	100%
O=C(Nc1c[nH]nc1C(=O)NC1CCNCC1)c1cc(F)cc(F)c1	binding, competition with immobilised ligand	1 µM	100%
